DENV2 CPE rescue – inhibitors of DENV2 cytopathic effect, primary screen, cell-based, plate reader, single concentration; DENV2-infected cells, cytopathic effect rescue; CPE inhibition, % at 9.99 µM; actives 1.7% (n = 350,000); in the data active = CPE inhibition above about 20%, passing the limit was not always enough; inconclusive = no clear call, values can overlap the other calls; tested in BHK-21 cells;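 also: 0% = median of neutral control wells and 100% = median of positive control wells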
SIRT5 inh – SIRT5 desuccinylase inhibitors, primary screen, biochemical, fluorescence imaging, single point, set 5 | inhibition, % at 15 µM | actives 1.1% (n = 330,000) | Purified SirT5, succinyl-peptide AMC, trypsin-coupled fluorescence | AID 652115, 2013 | NAD-dependent protein deacylase sirtuin-5, mitochondrial (Homo sapiens), Q9NXA8; in the data active = inhibition above about 15%; inconclusive = no clear call, values can overlap the other calls
Target sequence (Q9NXA8 whole entry, looked up): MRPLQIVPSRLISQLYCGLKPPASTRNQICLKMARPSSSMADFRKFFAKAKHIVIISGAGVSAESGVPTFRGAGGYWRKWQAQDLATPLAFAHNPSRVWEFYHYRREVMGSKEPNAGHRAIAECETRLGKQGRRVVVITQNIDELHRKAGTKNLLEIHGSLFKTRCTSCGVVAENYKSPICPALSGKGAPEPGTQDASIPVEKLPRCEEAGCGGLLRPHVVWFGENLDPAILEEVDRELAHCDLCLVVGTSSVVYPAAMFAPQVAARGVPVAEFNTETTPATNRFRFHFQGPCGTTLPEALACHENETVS
XiGFP reactiv – activators of inactive X chromosome reactivation, primary screen, imaging, XiGFP fibroblasts, GFP high-content imaging, set 2; AID 743238, 2013; XiGFP mouse fibroblasts, % GFP-positive cells imaging, 3 d; cells co-treated with 5-aza-dC sensitizer; scaled so ellipticine positive control = 100%; activation, % at 7.58 µM; actives 0.055% (n = 360,000);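 active = mean normalized replicate activation at least 10% and every replicate at or above 10%; inconclusive = only one of the two criteria met; inactive = mean below 10% and not all replicates reach 10%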;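 also: 0% = median of on-plate neutral control wells and 100% = ellipticine 6 µM median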
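System: 68-5-11 XiGFP fibroblast line; Timing: 3 days compound exposure; Compound dosing: one concentration, pinned; Benchmarks: positive control ellipticine, 6 µM final; Buffer or medium: DMEM containing 5-aza-dC.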
ARNT TACC3 PPI – disruptors of ARNT/TACC3 protein interaction, primary screen, biochemical, AlphaScreen, single concentration; AID 623870, 2012; actives 0.66% (n = 390,000); inhibition, % at 9.99 µM; AlphaScreen His-ARNT PAS-B/GST-TACC3 binding, luminescence; TACC3 fragment carries E629A point mutation;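 active = mean inhibition of replicates at least 50% and at least half of replicates each reaching 50%; inconclusive = half or more replicates reach 50% but mean below 50%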;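 also: 0% = complete ARNT plus TACC3 wells and 100% = ARNT alone without TACC3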
FGF22 binding – binders of human FGF22 protein, primary screen, FGF22 synaptogenesis inhibitor project, biophysical, thermal shift, single point | Fibroblast growth factor 22 (Homo sapiens), Q9HCT0 | recombinant FGF22 thermal shift, SYPRO orange fluorescence; percent of sucrose octasulfate shift, DMSO zero | activity (Tm shift, normalised), % at 9.99 µM | actives 1.5% (n = 340,000) | AID 651658, 2012;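 active = mean Tm shift, scaled 0 neutral to 100 positive control, at about 1.3% or above, every replicate too, limit read from the data; inconclusive = no clear call, values can overlap the other calls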
Target sequence (Q9HCT0 whole entry, looked up): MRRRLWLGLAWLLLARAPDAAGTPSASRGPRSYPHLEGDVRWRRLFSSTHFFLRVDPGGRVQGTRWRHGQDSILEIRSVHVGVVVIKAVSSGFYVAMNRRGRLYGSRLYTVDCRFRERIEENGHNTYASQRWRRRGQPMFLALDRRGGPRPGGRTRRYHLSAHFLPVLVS
FN deposit inh – inhibitors of fibronectin matrix deposition, primary screen, AH1F cells, Alexa488-fibronectin fluorescence, plate reader; AH1F fibroblasts, overnight; inhibition, % at 12.6 µM; actives 0.086% (n = 350,000); AID 743247, 2014;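 active = mean inhibition across replicates of 30% or more, regardless of how many single replicates reach that level; inconclusive = mean under 30% yet at least half of replicates reach 30%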;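 also: positive control wells lacked labelled fibronectin entirely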
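Material – AH1F fibroblast monolayer, labelled fibronectin deposition · Reagent – labelled fibronectin 24 nM · Timing – 1 h adhesion, overnight exposure · Measured by – fluorescence at 485 nm excitation, 525 nm emission · Read-out – inhibition of fibronectin deposition signal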
The depositor's hits bear a star; ? = inconclusive; . = no result given; + = active, no number; ! = not active in a repeat. Rows were chosen to be rich in hits. Some 3.8% of all compounds tested hit in one or more screens of this group.

SMILES	DENV2 CPE rescue	SIRT5 inh	XiGFP reactiv	ARNT TACC3 PPI	FGF22 binding	FN deposit inh
CC(C)(C)NC(=O)NC(=O)CN1CCN(C(c2ccccc2)c2ccccc2)CC1	-4	3	0	6	43*	6
CCN(CC)c1ccc(C=Nc2cccnc2Cl)c(O)c1	15	-1	0	+	0	-3
Cc1cccn2c(=O)c3cc(C(=O)NCC4CCCO4)c(=N)n(C4CCCC4)c3nc12 (configuration not stated)	-2	81*	.	-4	42	5
CC(C)OC(=O)CCCNc1ccc([N+](=O)[O-])cc1[N+](=O)[O-]	53*	3	0	11	0	5
CNC[C@H]1Oc2ccc(NC(=O)Cn3cnnn3)cc2C(=O)N([C@@H](C)CO)C[C@@H]1C	17	7	0	-4	0	7
CCOc1ccccc1-c1nnc(CS(=O)(=O)c2ccccc2)o1	53*	-3	0	-5	0	12
CC1CN(C2=CC(=O)CCC2)CC(C)O1 (configuration not stated)	21*	1	0	-26	0	-2
CCCC(=O)Nc1ccc2c(c1)OC[C@H](C)N(C(=O)c1cccnc1)C[C@H](C)[C@@H](OC)CN(C)C2=O	4	-2	0	-5	0	-4
C[C@H](CO)N1C[C@H](C)[C@H](CN(C)Cc2ccc3c(c2)OCCN3C)OCc2ccccc2-c2c(n(C)c3ccccc23)C1=O	-3	3	-1	.	0	-12
CCN(CC)C(=O)Cc1cn(C)c2ccccc12	4	1	0	3	43*	13
COc1ccc(NC(=O)Nc2ccc3c(c2)CC(=O)N([C@@H](C)CO)C[C@H](C)[C@@H](CN(C)S(C)(=O)=O)O3)cc1	8	.	-1	.	.	.
CC(C)(C)c1ccc(-n2nc(C(N)=O)c(O)cc2=O)cc1	.	.	0	.	0	-5
C[C@@H]1CN([C@@H](C)CO)C(=O)CCCn2cc(nn2)CO[C@@H]1CN(C)C(=O)Cc1ccccc1	.	.	0	.	.	0
Cc1csc(CNc2ncnc3ccc(-c4cccc(Cl)c4)cc23)c1	-1	34*	0	8	0	14
CC(C)NC(=O)N[C@@H]1C=C[C@@H](CC(=O)N2CCCCC2)O[C@H]1CO	-1	0	0	-7	0	1
COc1ccc(S(=O)(=O)N(C)C[C@H]2Oc3ccc(NC(=O)Nc4ccc(F)cc4)cc3C(=O)N([C@H](C)CO)C[C@H]2C)cc1	-6	21*	-1	-8	0	.
O=C(Nc1ccccc1)C1CC(=O)n2ncnc2N1 (configuration not stated)	0	1	.	-15	0	.
O=C(OCc1ccccc1Cl)c1cc([N+](=O)[O-])ccc1N1CCOCC1	?	0	0	11	0	0
CCCNC(=O)C[C@H]1CC[C@@H]2[C@H](COc3ccc(NC(=O)c4ccc(Cl)cc4)cc3C(=O)N2C)O1	-8	-9	0	-4	0	6
C[C@@H]1CN([C@H](C)CO)C(=O)c2cccc(NC(=O)c3ccncc3)c2O[C@@H]1CN(C)C(=O)Nc1ccc(C(F)(F)F)cc1	2	1	0	-1	.	.
CCC(=O)Nc1ccc2c(c1)C(=O)N(C)C[C@@H](OC)[C@H](C)CN(CC1CCOCC1)[C@@H](C)CO2	.	.	0	1	.	.
COc1ccccc1CNC(=O)C[C@H]1C[C@@H]2c3cc(NC(=O)Nc4ccc(C(F)(F)F)cc4)ccc3O[C@@H]2[C@@H](CO)O1	5	0	0	4	0	-25
C/C=C/c1ccc([C@@H]2[C@H](CO)N(C(=O)NCCC)[C@H]2CNC(=O)C2CCC2)cc1	-17	.	0	-5	.	14
O=C(C[C@@H]1CC[C@H]2[C@@H](COC[C@H](O)CN2S(=O)(=O)c2cccc(Cl)c2)O1)Nc1ccc(-c2ccccc2)cc1	?	10	0	16	2.7*	19
C[C@@H]1CCCCO[C@@H](CN(C)C(=O)Nc2ccc3c(c2)OCO3)[C@@H](C)CN([C@H](C)CO)C(=O)c2cc(NC(=O)c3ccccc3)ccc2O1	20*	-4	0	0	0	.
SMILES	DENV2 CPE rescue	SIRT5 inh	XiGFP reactiv	ARNT TACC3 PPI	FGF22 binding	FN deposit inh
COc1ccc(NC(=S)NCCCn2ccnc2)cc1	.	.	.	+	.	.
Cc1ccc(S(=O)(=O)Nc2ccc3cn[nH]c3c2)cc1	-9	-1	0	1	0	-5
c1ccc(CN2CCN(c3nc(-c4ccccn4)nc4ccccc34)CC2)cc1	.	.	.	-3	.	.
COc1ccc2c3c(n(C)c2c1)[C@H](CO)N(Cc1ccncc1)CC31CCN(C(=O)Cc2ccncc2)CC1	77*	.	0	.	0	.
COc1ccc(NC(=O)N[C@H]2CC[C@H](CCNS(=O)(=O)c3ccccc3F)O[C@@H]2CO)cc1	13	0	0	5	0	-2
O=C(NNS(=O)(=O)c1ccc(Br)cc1)C1CCCCC1	4	-1	0	-2	43*	-3
O=C(c1ccccc1)N1[C@@H](CO)[C@@H](c2ccccc2)C12CN(Cc1nccs1)C2	25*	6	0	.	0	-4
Cc1ccc(S(=O)(=O)Nc2ccc3c(c2)C(=O)N([C@@H](C)CO)C[C@H](C)[C@H](CN(C)Cc2ccc(C(=O)Nc4ccccc4N)cc2)O3)cc1	-7	.	1	15	0	.
Cn1c(=O)c2c(nc3n2CC(O)CN3c2ccc(O)cc2)n(C)c1=O (configuration not stated)	39*	-4	0	-5	0	0
Clc1ccccc1-c1nnc(CNC2CC2)o1	3	-4	0	0	44*	-7
O=C(C[C@@H]1CC[C@@H]2[C@H](COC[C@H](O)CN2C(=O)c2cnccn2)O1)N1CCN(c2ccccc2)CC1	-3	.	0	13	0	-9

Compound activity from PubChem BioAssay.
